Measurements published in ChEMBL document CHEMBL1135646, “In vitro photodynamic properties of chalcogenopyrylium analogues of the thiopyrylium antitumor agent AA1” (J Med Chem, 2002).

What was measured:
[1] = Distribution coefficient between octanol and phosphate buffer at pH6.0; assay type: physicochemical; settings: pH 6
Outline: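 Shake-flask partitioning between n-octanol and pH 6 phosphate buffer as the aqueous phase. Mixing for 3–5 min, then 1 h settling, with equilibration at 23 °C. Each phase is quantified by UV–visible spectrophotometry, and the result is reported as log P.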

[2] = system: Colon 26; test: Effective concentration evaluated in light induced toxicity toward COLO-26, murine colon carcinoma cell line after irradiation with 15 J/cm**2 of 360-800nm light; assay type: functional, cell-based; settings: Mus musculus, Colon 26, light or radiation study
Outline: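 Colo-26 cells in RPMI 1640 with 10% FCS are seeded at 5×10^3 cells/well the evening before. Cells are washed with PBS and given dye in HBSS with 1% FCS for 2 h at 37 °C. After a wash, irradiation in PBS with 1% FCS uses filtered 360–800-nm tungsten-halogen light to 15 J cm⁻². Growth medium is added and cells are held 24 h. MTT read-out; EC50 is the concentration giving 50% cell kill.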

[3] = Ratio of LD50 value to that of EC50 value.; assay type: functional
[4] = compound evaluated for dark induced toxicity toward COLO-26, murine colon carcinoma cell line; assay type: cell-based; settings: mouse, COLO-26 (Colon 26) murine colon carcinoma cells; read-out: LD50 (the source's name)
Outline: (§1)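 Colo-26 murine colon carcinoma cells were grown in RPMI 1640 with 10% FCS at 37 °C, 5% CO2, and plated at 5×10^3 cells/well the evening before. After two PBS washes, they took dye at various concentrations in HBSS with 1% FCS at 37 °C. They were then washed, left unirradiated, given growth medium, and kept 24 h. Survival was read by MTT, and LD50 is the 50% kill concentration.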

[5] = Lethal dose evaluated in dark induced toxicity toward COLO-26, murine colon carcinoma cell line; settings: mouse, COLO-26 (Colon 26) murine colon carcinoma cells; read-out: LD50 (the source's name); outline: as §1

Compound c1cc(N2CCOCC2)ccc1-c1cc(-c2ccc(N3CCOCC3)cc2)[se+]c(-c2ccc(N3CCOCC3)cc2)c1 has a logD [1] of 1.2, an EC50 [2] of 800 nM and a Ratio [3] of 9. The CC50 [4] was 7200 nM.

Compound CN(C)c1ccc(-c2cc(-c3ccc(N(C)C)cc3)[s+]c(-c3ccc(N(C)C)cc3)c2)cc1 has a logD [1] of 2.2, an EC50 [2] of 200 nM and a Ratio [3] of 2.5. The CC50 [4] was 500 nM.

Compound Nc1ccc(-c2cc(-c3ccccc3)cc(-c3ccc(N4CCOCC4)cc3)[te+]2)cc1 has a logD [1] of 1 and a CC50 [4] of 70 nM.

With Nc1ccc(-c2cc(-c3ccc(N4CCOCC4)cc3)cc(-c3ccc(N)cc3)[s+]2)cc1 the logD [1] was 1.8 and the CC50 [4] was 800 nM.

Work on Nc1ccc(-c2cc(-c3ccccc3)cc(-c3ccc(N4CCOCC4)cc3)[se+]2)cc1 yielded a logD [1] of 0.9 and a CC50 [4] of 900 nM.

In the case of CN(C)c1ccc(-c2cc(-c3ccc(N(C)C)cc3)[se+]c(-c3ccc(N(C)C)cc3)c2)cc1, the logD [1] is reported as 2.2, the EC50 [2] is reported as 300 nM and the Ratio [3] is reported as 1.7. For the same compound, the CC50 [4] was 500 nM.

CN(C)c1ccc(-c2cc(-c3ccccc3)[te+]c(-c3ccc(N)cc3)c2)cc1 gave a logD [1] of 1.9 and a CC50 [4] of 600 nM.

In the case of Nc1ccc(-c2cc(-c3ccc(N4CCOCC4)cc3)cc(-c3ccc(N4CCOCC4)cc3)[te+]2)cc1, the logD [1] is reported as 1.6, the EC50 [2] is reported as 600 nM and the Ratio [3] is reported as 1.3. It also gave a CC50 [4] of 800 nM.

In the case of Nc1ccc(-c2cc(-c3ccc(N4CCOCC4)cc3)cc(-c3ccc(N4CCOCC4)cc3)[s+]2)cc1, the logD [1] is reported as 1.3, the EC50 [2] is reported as 2000 nM and the Ratio [3] is reported as 33. For the same compound, the CC50 [4] was 66000 nM.

In the case of Nc1ccc(-c2cc(-c3ccc(N4CCOCC4)cc3)cc(-c3ccc(N4CCOCC4)cc3)[se+]2)cc1, the logD [1] is reported as 1.2, the EC50 [2] is reported as 1900 nM and the Ratio [3] is reported as 3.6. The CC50 [4] was 6900 nM.

Nc1ccc(-c2cc(-c3ccc(N4CCOCC4)cc3)cc(-c3ccccc3)[se+]2)cc1 showed a logD [1] of 1.2 and a CC50 [4] of 6500 nM.

For CN(C)c1ccc(-c2cc(-c3ccccc3)[s+]c(-c3ccc(N)cc3)c2)cc1, the logD [1] was 1.3 and the CC50 [4] was 70 nM.

CN(C)c1ccc(-c2cc(-c3ccc(N)cc3)[te+]c(-c3ccc(N)cc3)c2)cc1 showed a logD [1] of 2 and a CC50 [4] of 500 nM.

Compound Nc1ccc(-c2cc(-c3ccccc3)cc(-c3ccc(N4CCOCC4)cc3)[s+]2)cc1 has a logD [1] of 1.1 and a CC50 [4] of 1800 nM.

For CN(C)c1ccc(-c2cc(-c3ccc(N)cc3)[s+]c(-c3ccc(N4CCOCC4)cc3)c2)cc1, the logD [1] was 0.9 and the CC50 [4] was 900 nM.

In the case of CN(C)c1ccc(-c2cc(-c3ccccc3)[se+]c(-c3ccc(N)cc3)c2)cc1, the logD [1] is reported as 1.2, the EC50 [2] is reported as 200 nM and the Ratio [3] is reported as 13. For the same compound, the CC50 [4] was 2600 nM.

For CN(C)c1ccc(-c2cc(-c3ccc(N)cc3)[se+]c(-c3ccc(N)cc3)c2)cc1, the logD [1] was 1.7, the EC50 [2] was 370 nM and the Ratio [3] was 3.8. The CC50 [4] was 1400 nM.

Compound CN(C)c1ccc(-c2cc(-c3ccc(N)cc3)[se+]c(-c3ccc(N4CCOCC4)cc3)c2)cc1 has a logD [1] of 1, an EC50 [2] of 70 nM and a Ratio [3] of 21. For the same compound, the CC50 [4] was 1500 nM.

Nc1ccc(-c2cc(-c3ccc(N4CCOCC4)cc3)cc(-c3ccc(N)cc3)[se+]2)cc1 showed a logD [1] of 1.5, an EC50 [2] of 1200 nM and a Ratio [3] of 3.2. The CC50 [4] was 3800 nM.

Work on CN(C)c1ccc(-c2cc(-c3ccccc3)cc(-c3ccc(N)cc3)[se+]2)cc1 yielded a logD [1] of 1.3 and a CC50 [4] of 400 nM.

Nc1ccc(-c2cc(-c3ccc(N4CCOCC4)cc3)cc(-c3ccc(N)cc3)[te+]2)cc1 gave a logD [1] of 1.9 and a CC50 [4] of 1400 nM.

For CN(C)c1ccc(-c2cc(-c3ccc(N)cc3)[te+]c(-c3ccc(N4CCOCC4)cc3)c2)cc1, the logD [1] was 1 and the CC50 [5] was 500 nM.

With CN(C)c1ccc(-c2cc(-c3ccc(N)cc3)[s+]c(-c3ccc(N)cc3)c2)cc1 the logD [1] was 1.9 and the CC50 [4] was 100 nM.
